PABP1 MLLE inh = inhibitors of microRNA-mediated deadenylation, human PABP1 MLLE binding; GST-MLLE / FITC-PAM2 fluorescence polarization; P11940; 360,000 tested, 0.36% active; AID 588489; inhibition, % at 20 µM; in the data active = inhibition above about 35%, passing the limit was not always enough
PABP polyA inh = PABP-poly(A) binding inhibition | P11940 | PABP-poly(A) RNA binding, fluorescence polarization | inhibition, % at 35 µM | 290,000 tested, 1% active | AID 2014;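 note: calls also rest on retests at 20 µM and on dose response follow-up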
EBNA-1 inh = blocks EBNA-1 binding to DNA | EBNA-1 DNA binding, fluorescence polarization | inhibition, % at 14.8 µM | 300,000 tested, 0.34% active; in the data active = inhibition above about 28%
HCV NS3 hel inh = inhibitors of Hepatitis C virus NS3 helicase. NS3 helicase DNA unwinding, Cy5 molecular beacon fluorescence. inhibition, % at 10.9 µM. 290,000 tested, 0.56% active. AID 1800;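 active = inhibition above the mean of all tested compounds plus 3 SD, set per campaign, cut at about 35% in these data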
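System: HCV NS3 helicase fragment; control set: DMSO and thioflavine S; technique: Cy5 fluorescence at 0 and 60 min, beacon hairpin quenching; reagent: beacon DNA duplex substrate plus ATP; replicates: singlicate; schedule: 1 h reaction at 25 °C, ATP-initiated; medium: MOPS buffer pH 6.5 with MgCl2, DTT, Tween20, BSA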
eIF4H FP inh = inhibitors of RNA binding by human eIF4H | Q15056 | eIF4H fluorescence polarization binding assay | inhibition, % at 35 µM | 290,000 tested, 0.94% active;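 note: calls also rest on retests at 20 µM and on dose response follow-up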
ZTA counter = ZTA (EBV) inhibition in EBNA-1 counter-screen; ZTA-DNA binding, fluorescence polarization; inhibition, % at 11 µM; P03206; AID 2234; 320,000 tested, 0.15% active; in the data active = inhibition above about 33%
Target sequence (P03206 whole entry, looked up): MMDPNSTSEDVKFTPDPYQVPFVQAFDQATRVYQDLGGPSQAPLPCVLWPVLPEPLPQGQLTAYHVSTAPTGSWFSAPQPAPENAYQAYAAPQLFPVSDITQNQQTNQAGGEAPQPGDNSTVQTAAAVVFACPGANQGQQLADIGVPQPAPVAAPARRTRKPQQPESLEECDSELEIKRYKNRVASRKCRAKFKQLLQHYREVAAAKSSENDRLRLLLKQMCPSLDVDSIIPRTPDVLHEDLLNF
Of the large screens only hits and unclear results are named; the others gave an inactive call; ! = repeats disagree. The list is not random: actives were taken first. Their share in the collection is about 2.1%. Unless noted, the rule behind the calls is not given here.

Cc1cc(C)n2nc(C(=O)Nc3ccc4c(c3)CCC4)nc2n1	eIF4H FP inh 2.1
CCOc1ccc(CC(=O)N2CCN=C2SC)cc1	PABP polyA inh 58.0
O=C(CCl)Nc1cccc2ncccc12	PABP polyA inh 31, eIF4H FP inh 104
O=S(=O)(NC1CCCCCCC1)c1ccccc1F	none
COc1cc2c(cc1NC(=O)Nc1ccc(C)cc1)oc1ccccc12	none
CN1CCc2cc3c(c4c2[C@H]1[C@H](O)c1ccccc1-4)OCO3	PABP1 MLLE inh 68
CCc1nc(SCC(=O)c2ccccc2)c2ccccc2n1	PABP1 MLLE inh 41.1
O=C(NC(=S)Nc1cc([N+](=O)[O-])ccc1O)c1cccnc1	PABP1 MLLE inh 42
COc1ccc(-c2cc(-c3nc4ccccn4c3NCc3ccccc3)ccc2OC)cc1	none (no result: PABP polyA inh, EBNA-1 inh, HCV NS3 hel inh, eIF4H FP inh, ZTA counter)
Cn1c(=O)c2[nH]c(CN(Cc3ccccc3)Cc3ccccc3)nc2n(C)c1=O	none
CCOc1cc(C(N)=O)cc(Br)c1OC	eIF4H FP inh 8.5
N#Cc1c2c(c(NCCCN3CCOCC3)n3c1nc1ccccc13)CCC2	PABP polyA inh 70.2, eIF4H FP inh 93.1
COc1cc(-c2nc(S(=O)(=O)c3ccc(C)cc3)c(N3CCOCC3)o2)cc(OC)c1OC	PABP1 MLLE inh 40
Cn1c(N)c(C(=O)COC(=O)c2ccccc2C(=O)c2ccccc2)c(=O)n(C)c1=O	none (no result: PABP polyA inh, EBNA-1 inh, HCV NS3 hel inh, eIF4H FP inh)
c1ccc2c(c1)CCN(c1nc(CN3CCOCC3)nc3sc4c(c13)CCCC4)C2	none
c1ccc(CCN(Cc2ccccc2)Cc2nc(C3CC3)no2)cc1	none
Cc1ccc(C(=O)NC(=S)Nc2cccc(-c3nc4ccccc4s3)c2)cc1	PABP1 MLLE inh 41
Cc1ccc(-c2c(C#N)c(N)n(-c3ccc(Cl)cc3)c(=O)c2C#N)cc1	none (no result: PABP polyA inh, EBNA-1 inh, HCV NS3 hel inh, eIF4H FP inh, ZTA counter)
Cc1onc(-c2ccccc2)c1C(=O)N1CCN(c2ccccc2F)CC1	none
O=C(Cc1nnc(NC(=O)c2ccccc2)s1)N/N=C\c1ccc(O)c(O)c1	eIF4H FP inh 58.8
COc1cccc(/C=N/Nc2nc3ccccc3n3cnnc23)c1	PABP polyA inh 3.7, eIF4H FP inh 85.3
CN(C)c1ccc(Cl)cc1N	eIF4H FP inh 69.1
Cc1ccc(Cn2c(=N)c(S(=O)(=O)c3ccc(Br)cc3)cc3c(=O)n4ccccc4nc32)cc1	none
Cc1ccc(NC(=S)C2=C(O)c3ccccc3N(C)S2(=O)=O)cc1	PABP1 MLLE inh 40.0
CCOC(=O)C1=C(N)n2c(s/c(=C\c3ccco3)c2=O)=C(C(=O)OCC)C1c1ccco1 (configuration not stated)	PABP polyA inh 85.6, eIF4H FP inh 96.6
CC(Cl)C(=O)Nc1ncc(C(F)(F)F)cc1Cl (configuration not stated)	none
Cc1cc(/C=C2/C(=O)NN(c3ccccc3)C2=O)c(C)n1-c1cccc(O)c1	eIF4H FP inh 62
CCC(C)n1c(=N)c(C#N)cc2c(=O)n3cc(C)ccc3nc21 (configuration not stated)	PABP polyA inh 28, eIF4H FP inh 58
CCCNC(=O)c1ccc2c(=O)c(O)c(-c3ccc(C)cc3)[nH]c2c1	none (no result: HCV NS3 hel inh)
O=[N+]([O-])c1cccc(/C=N\N2CCN(Cc3ccccc3Cl)CC2)c1	none
CCOC(=O)CC(c1ccc([N+](=O)[O-])cc1)n1c(C)ccc1C (configuration not stated)	none
CC1=CC(C)C(C[N+]2(C)CCCCC2)C(C)C1 (configuration not stated)	PABP polyA inh 61
COc1ccc(S(=O)(=O)Nc2cccc(S(=O)(=O)N3CCCCCC3)c2)cc1	none
COc1cc(O)cc2cc3c(c(O)c12)C(=O)CC(C)(O)O3 (configuration not stated)	PABP1 MLLE inh 45, PABP polyA inh 62, eIF4H FP inh 72 (no result: HCV NS3 hel inh)
O=C(NC1CC1)c1nc(Cn2ccc([N+](=O)[O-])n2)no1	none
O=S(=O)(c1ccc(F)cc1)N1CN(Cc2ccco2)c2nc3ccccc3nc21	PABP polyA inh 122.4, eIF4H FP inh 122.4
COc1ccc(OC)c2c1C(=O)c1ccccc1C2=O	PABP polyA inh 67.2 (no result: PABP1 MLLE inh)
CCc1ccc(-c2ccc3nnc(SC)n3n2)cc1	none
O=C(O)CNC(=O)CC1S/C(=N/N=C2\CSC(=O)N2)NC1=O (configuration not stated)	PABP1 MLLE inh 42
Cc1csc(NC(=O)CSc2sc3c(O)cc(=O)[nH]c3c2C#N)n1	PABP polyA inh 41, eIF4H FP inh 64
O=C1/C(=C/Nc2ccc3c(c2)OCO3)CCc2ccccc21	none
CC(=O)COc1ccc2oc(=O)cc(-c3cc4ccccc4o3)c2c1	none
OCc1ccccc1CNCc1ccccc1	none
Clc1ccc2nnc(Cl)n2n1	none
ON/C=N/C(=S)Nc1ncc(C(F)(F)F)cc1Cl	PABP1 MLLE inh 38.3
COC(=O)C(C)(C(=O)OC)c1ccccc1[N+](=O)[O-]	PABP polyA inh 66.7, eIF4H FP inh inconclusive
O=C1NC(Cc2ccccc2)c2nc3cc(F)ccc3c(=O)n2-c2ncccc21 (configuration not stated)	none (no result: PABP polyA inh, EBNA-1 inh, HCV NS3 hel inh, eIF4H FP inh, ZTA counter)
CC(C)C1C(=O)N(Cc2cn(CCC3OCCO3)nn2)CCS(=O)(=O)N1Cc1ccc(-c2cccc(CO)c2)cc1 (configuration not stated)	none (no result: PABP polyA inh, EBNA-1 inh, HCV NS3 hel inh, eIF4H FP inh, ZTA counter)
O=C(O)CCCCCNC(=O)/C(=C\c1ccco1)NC(=O)c1ccco1	none
COc1ccc(/C=N/Nc2nnc(Cc3ccccc3)c(=O)[nH]2)cc1OC	PABP polyA inh 1.1, eIF4H FP inh inconclusive
CC1CCN(C(=O)CSc2nc(C3CC3)nc3ccccc23)CC1	none
Cc1cc(=O)n(CCO)c(O)c1C#N	PABP polyA inh inconclusive, eIF4H FP inh inconclusive
COc1c(O)cccc1[C@H](O)C1CCN(CCc2ccc(F)cc2)CC1	PABP1 MLLE inh 76.5 (no result: PABP polyA inh, HCV NS3 hel inh, eIF4H FP inh)
CCCCCCCCNC(=O)c1cccnc1SCC(=O)Nc1ccc(OC)cc1OC	PABP polyA inh 6.4, eIF4H FP inh 64
Cc1ccc2nc(NCC(N)=O)nc(-c3ccccc3)c2c1	none (no result: PABP1 MLLE inh)
COc1ccc(CNC(=O)C2CCC(CNS(=O)(=O)c3cccc4cccnc34)CC2)cc1 (configuration not stated)	none
O=C(CCN1CCN(c2ccccc2)CC1)N/N=C/c1ccc(O)c(O)c1O	PABP polyA inh 81.0 (no result: EBNA-1 inh, ZTA counter)
Cc1cc(C)nc(NC(=O)c2ccc(C)o2)n1	none
COC(CNS(=O)(=O)c1ccc(Cl)cc1)c1ccccc1 (configuration not stated)	none
Cc1cccc(C2Nc3cccc4cccc(c34)N2)c1	eIF4H FP inh 53
O=C(Oc1ccccc1N1C(=O)C2CCCCC2C1=O)c1ccccc1F (configuration not stated)	eIF4H FP inh active
CC(C)NC(=S)Nc1c(N)[nH]c(=O)[nH]c1=O	none
COc1ccc(NC(=O)N2CCN(S(=O)(=O)c3ccc(F)cc3)CC2)c(OC)c1	none (no result: EBNA-1 inh, ZTA counter)
O=C(NCCCCc1ccccc1)c1cccc(Br)c1	none
COc1ccc(C2(C)NC(=O)N(CC(=O)N3CCc4ccccc43)C2=O)cc1OC (configuration not stated)	none (no result: PABP polyA inh, EBNA-1 inh, HCV NS3 hel inh, eIF4H FP inh)
CCCn1c(N)c(C(=S)NC(=O)C2CC2)c(=O)n(C)c1=O	PABP1 MLLE inh 41 (no result: EBNA-1 inh, ZTA counter)
Cc1ccc2nc3c(cc(C#N)c(=O)n3-c3nccs3)c(=O)n2c1	PABP polyA inh 104, eIF4H FP inh 98

Screening results (PubChem)
